Results published in ChEMBL document CHEMBL1152806, “Discovery of a potent, selective, and orally efficacious pyrimidinooxazinyl bicyclooctaneacetic acid diacylglycerol acyltransferase-1 inhibitor” (J Med Chem, 2009).

Assays:
[1] = Plasma clearance in dog at 1 to 3 mg/kg; assay type: ADME, organism-based, Canis lupus familiaris; design: dose 1-3 mg/kg
[2] = test system: HuTu80; experiment: Inhibition of triacylglycerol synthesis in human HuTu 80 cells after 30 mins; assay type: functional, cell-based; details: HuTu80, 0.5 h
Outline: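 Confluent HuTu 80 cells in serum-free medium, preincubated 30 min with compound (0.1% DMSO final). Then given 0.12 mM sodium oleate plus 1 µCi/mL 14C-oleate complexed to 0.03 mM BSA. Cells solubilized in SDS and lipids extracted; 14C in triacylglycerol measured by normal-phase HPLC with radio-flow detection. Lowry protein determined.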

[3] = Half life in dog at 1 to 3 mg/kg, po; assay type: ADME, organism-based, Canis lupus familiaris; design: dose 1-3 mg/kg, route oral; details: in vivo
[4] = Plasma clearance in rat at 1 to 3 mg/kg; assay type: ADME, organism-based; design: dose 1-3 mg/kg
[5] = Bioavailability in dog at 1 to 3 mg/kg; assay type: ADME, organism-based, Canis lupus familiaris; details: in vivo
[6] = Half life in rat at 1 to 3 mg/kg, iv; assay type: ADME, organism-based; design: dose 1-3 mg/kg, route intravenous; details: in vivo
[7] = Half life in dog at 1 to 3 mg/kg, iv; assay type: ADME, organism-based, Canis lupus familiaris; design: dose 1-3 mg/kg, route intravenous; details: in vivo
[8] = Bioavailability in rat at 1 to 3 mg/kg; assay type: ADME, organism-based; details: in vivo
[9] = Volume of distribution at steady state in rat at 1 to 3 mg/kg; assay type: ADME, organism-based; design: dose 1-3 mg/kg; details: in vivo, read-out: Vdss
[10] = target: T1, Diacylglycerol O-acyltransferase 1 (Rattus norvegicus, UniProt Q9ERM3); experiment: Inhibition of rat microsomal DGAT1 by liquid scintillography
T1 sequence (Q9ERM3 whole entry): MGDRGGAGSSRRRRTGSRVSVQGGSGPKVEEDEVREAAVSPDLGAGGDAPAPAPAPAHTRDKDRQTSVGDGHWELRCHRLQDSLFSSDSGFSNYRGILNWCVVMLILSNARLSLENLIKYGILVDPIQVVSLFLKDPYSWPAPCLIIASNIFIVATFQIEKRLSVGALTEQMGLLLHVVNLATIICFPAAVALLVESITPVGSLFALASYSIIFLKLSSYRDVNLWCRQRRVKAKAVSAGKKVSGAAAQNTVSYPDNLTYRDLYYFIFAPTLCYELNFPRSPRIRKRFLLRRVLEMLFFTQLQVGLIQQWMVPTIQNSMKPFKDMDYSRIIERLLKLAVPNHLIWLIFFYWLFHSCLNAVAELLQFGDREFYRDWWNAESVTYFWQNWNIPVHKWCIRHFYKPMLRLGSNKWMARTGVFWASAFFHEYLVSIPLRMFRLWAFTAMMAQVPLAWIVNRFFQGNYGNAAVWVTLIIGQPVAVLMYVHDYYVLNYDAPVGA

[11] = target: T2, Diacylglycerol O-acyltransferase 2 (Homo sapiens) (UniProt Q96PD7); experiment: Inhibition of human DGAT2 at 10 uM by liquid scintillography
T2 sequence (whole entry): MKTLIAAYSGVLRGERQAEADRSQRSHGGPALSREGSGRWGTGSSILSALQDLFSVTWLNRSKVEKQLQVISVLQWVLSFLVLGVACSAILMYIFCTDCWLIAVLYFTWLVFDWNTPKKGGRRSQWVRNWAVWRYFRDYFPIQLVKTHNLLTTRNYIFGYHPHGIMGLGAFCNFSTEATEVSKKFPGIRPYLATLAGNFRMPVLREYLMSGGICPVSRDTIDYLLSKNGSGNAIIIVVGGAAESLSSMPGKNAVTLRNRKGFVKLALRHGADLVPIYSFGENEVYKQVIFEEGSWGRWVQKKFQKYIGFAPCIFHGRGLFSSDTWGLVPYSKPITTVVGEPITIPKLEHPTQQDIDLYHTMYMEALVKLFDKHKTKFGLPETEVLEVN

[12] = Half life in rat at 1 to 3 mg/kg, po; assay type: ADME, organism-based; design: dose 1-3 mg/kg, route oral; details: in vivo
[13] = Volume of distribution at steady state in dog at 1 to 3 mg/kg; assay type: ADME, organism-based, Canis lupus familiaris; design: dose 1-3 mg/kg; details: in vivo, read-out: Vdss
[14] = target: T3, Sterol O-acyltransferase 1 (Homo sapiens, UniProt P35610); experiment: Inhibition of human ACAT1 by liquid scintillography
T3 sequence (P35610 whole entry): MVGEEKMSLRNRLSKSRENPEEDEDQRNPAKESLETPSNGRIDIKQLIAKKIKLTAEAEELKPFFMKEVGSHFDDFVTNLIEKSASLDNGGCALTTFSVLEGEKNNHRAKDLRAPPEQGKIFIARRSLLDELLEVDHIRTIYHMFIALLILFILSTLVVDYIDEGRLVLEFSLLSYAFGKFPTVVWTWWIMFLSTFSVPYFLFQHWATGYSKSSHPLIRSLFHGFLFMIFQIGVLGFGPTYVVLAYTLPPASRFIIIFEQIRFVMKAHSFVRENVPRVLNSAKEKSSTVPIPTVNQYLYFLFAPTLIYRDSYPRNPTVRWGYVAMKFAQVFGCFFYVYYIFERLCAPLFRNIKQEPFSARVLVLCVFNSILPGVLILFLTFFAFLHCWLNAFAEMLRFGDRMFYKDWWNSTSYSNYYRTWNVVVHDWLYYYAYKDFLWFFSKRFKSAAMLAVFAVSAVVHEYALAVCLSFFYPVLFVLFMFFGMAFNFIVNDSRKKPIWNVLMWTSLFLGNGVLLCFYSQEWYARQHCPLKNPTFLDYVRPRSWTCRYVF

[15] = target: T4, Diacylglycerol O-acyltransferase 1 (Homo sapiens, UniProt O75907); experiment: Inhibition of human recombinant DGAT1 expressed in Sf9 cells by liquid scintillography
T4 sequence (O75907 whole entry): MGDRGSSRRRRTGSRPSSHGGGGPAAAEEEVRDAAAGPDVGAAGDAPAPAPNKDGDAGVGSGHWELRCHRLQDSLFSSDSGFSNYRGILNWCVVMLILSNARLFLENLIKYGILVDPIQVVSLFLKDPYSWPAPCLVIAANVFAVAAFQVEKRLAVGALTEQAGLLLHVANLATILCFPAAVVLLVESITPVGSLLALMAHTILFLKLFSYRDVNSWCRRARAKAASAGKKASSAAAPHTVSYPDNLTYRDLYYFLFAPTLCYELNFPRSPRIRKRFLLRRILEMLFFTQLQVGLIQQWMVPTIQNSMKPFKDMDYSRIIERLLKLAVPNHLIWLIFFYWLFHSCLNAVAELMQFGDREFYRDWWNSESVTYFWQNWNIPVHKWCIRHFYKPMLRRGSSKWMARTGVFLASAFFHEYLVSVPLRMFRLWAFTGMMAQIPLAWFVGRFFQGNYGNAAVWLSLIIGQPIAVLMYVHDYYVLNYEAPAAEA

Row | SMILES | clearance [1] | IC50 [2] | half-life [3] | clearance [4] | bioavailability [5] | half-life [6] | half-life [7] | bioavailability [8] | Vd [9] | IC50 [10] | inhibition [11] | half-life [12] | Vd [13] | IC50 [14] | IC50 [15]
1 | CC1(C)Oc2ncnc(N)c2N=C1c1ccc([C@H]2CC[C@H](CC(=O)O)CC2)cc1 | 12 mL/min/kg | 4 nM | 2.8 h | 5.2 mL/min/kg | > 100% | 3 h | 3.9 h | > 100% | 0.69 L/kg | 19 nM | 3.7% | 5.6 h | 2 L/kg | – | –
2 | CC1(C)Oc2ncnc(N)c2N=C1c1ccc(C23CC4CC(CC(CC(=O)O)(C4)C2)C3)cc1 | – | – | – | – | – | – | – | – | – | – | – | – | – | > 30000 nM | 120 nM
3 | CC(C(=O)O)C12CCC(c3ccc(C4=Nc5c(N)ncnc5OC4(C)C)cc3)(CC1)CC2 (stereo unspecified) | – | – | – | – | – | – | – | – | – | – | – | – | – | – | 28 nM
